The results in this text go back to ChEMBL document CHEMBL1123643, “Modulation of the antitumor activity by methyl substitutions in the series of 7H-pyridocarbazole monomers and dimers” (1987).

The test system of test [1] is L1210. Nature of the test: In vivo antitumor activity in L1210 (mouse leukemia) inoculated mice (optimal dose). The class given is functional. In a few lines: (§1)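 DBA2 mice (20–30/group) received 10^5 L1210 cells ip. Compound was given ip 24 h later; controls received solvent vehicle. Deaths were recorded daily, and survivors beyond 45 days were counted as cured. T/C% = treated/control mean survival time × 100. MTD was the highest dose causing no deaths; OD was the optimal dose.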

Test [2] relates to Mus musculus. Nature of the test: In vivo change in mean survival time in L1210 (mouse leukemia) inoculated mice. The class given is functional. In a few lines:
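DBA2 mice given 10^5 L1210 cells ip; 24 h later single ip dose of drug, controls given same volume of solvent; 20–30 animals/group. Deaths recorded daily; survivors beyond 45 days counted cured. Value is treated mean survival time over control mean survival time ×100 (T/C %).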

For test [3], the system named is L1210. Nature of the test: (§2) In vivo maximum tolerate dose in L1210 (mouse leukemia) inoculated mice. The class given is functional. In a few lines: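 L1210-bearing DBA2 mice (10^5 cells ip), drug given ip 24 h after inoculation. Acute toxicity by usual procedure; MTD taken as highest dose administered without causing animal death, in mg/kg.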
The subject of another test is Calf thymus DNA. Nature of the test: Binding affinity against calf-thymus DNA at pH 7.4. Type of test: nucleic-acid assay. The settings on record: Bos taurus. In a few lines: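 Fluorimetric competition at pH 7.4, 25 °C. Monomers: 10^-5 M compound with calf thymus DNA (4 µg/mL), titrated with ethidium bromide (ex 546/em 590 nm), Scatchard analysis. Dimers: ethidium dimer (6.4 × 10^-7 M) with DNA (1.6 × 10^-6 M bp) equilibrated 24 h with varied compound (ex 540/em 610 nm); constant fitted from displacement curves with site size n.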

For test [4], the system named is L1210. Nature of the test: In vitro cellular toxicity against L1210 (mouse leukemia) cells. The class given is functional. The settings on record: read-out: ED50 (the source's name). In a few lines: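 Exponentially growing L1210 cells (1 × 10^5/mL) exposed 24 h at 37 °C in RPMI 1640 with 10% fetal calf serum at a range of concentrations. Total cells counted by flow cytometer. Duplicate treated cultures were expressed as % of triplicate untreated controls. ED50 came from linear regression of residual % versus log concentration.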

The test system of test [5] is L1210. Nature of the test: In vitro inhibition of L1210 (mouse leukemia) cell cloning efficiency. Type of test: functional. In a few lines: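 After 24 h drug exposure, L1210 cells were diluted to 250 and 500 cells/mL and plated in Noble agar. Plates were held 14 days at 37 °C in 5% CO2, and colonies >0.2 mm were counted. Triplicates were run per concentration. CE37, the concentration reducing cloning efficiency to 0.37, came from dose–response curves.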

The subject of test [6] is Mus musculus. Nature of the test: In vivo change in mean survival time in L1210 (mouse leukemia) inoculated mice (Not significant). The class given is functional, organism-based. In a few lines: as §1
The subject of test [7] is L1210. Described as §2. Type of test: functional. In a few lines: as §1
This is another data set of the same source.

A value given as a limit tells only on which side of the number the result lay.

`COc1ccc2c(c1)c1c3cc(NCCN4CCC(C5CCN(CCNc6ccc7ccc8c(c7c6)c6cc(OC)ccc6n8C)CC5)CC4)ccc3ccc1n2C.Cl.Cl` gave an OD in the test on L1210 [1] of 2.5 mg/kg. In the test on Mus musculus [2], this molecule yielded a T/C of 178%. The molecule further registered a maximal tolerated dose (MTD) in the test with L1210 [3] of 10 mg/kg. The molecule further registered a K in the test with Calf thymus DNA of 2e+07 M⁻¹. Moreover, the EC50 in the test with L1210 [4] is 360 nM. In the test with L1210 [5], this molecule came in with a CE37 of 0.006 µM.
Molecule `COc1ccc2[nH]c3ccc4cc(NCCN5CCC(C6CCN(CCNc7ccc8c(ccc9[nH]c%10ccc(OC)cc%10c98)c7)CC6)CC5)ccc4c3c2c1.Cl.Cl` showed an OD in the test on L1210 [1] of 20 mg/kg. Further, in the test with Mus musculus [2], the T/C was 130%. Further, in the test with L1210 [3], the MTD worked out at 100 mg/kg. This molecule registered a K in the test with Calf thymus DNA of 3e+06 M⁻¹.
In turn, `COc1ccc2[nH]c3cc(C)c4ccc(NCCN5CCC(C6CCN(CCNc7ccc8c(C)cc9[nH]c%10ccc(OC)cc%10c9c8c7)CC6)CC5)cc4c3c2c1.Cl.Cl` showed an OD in the test with L1210 [1] of 2 mg/kg. In the test on Mus musculus [2], this molecule displayed a T/C of 120%. For the same molecule, the maximum tolerated dose (MTD) in the test with L1210 [3] came out at 6 mg/kg. This molecule also gave a K in the test with Calf thymus DNA of 5e+06 M⁻¹. Moreover, the EC50 in the test with L1210 [4] is greater than 1000 nM. Besides, the CE37 in the test on L1210 [5] was found to be 0.42 µM.
Consider `COc1ccc2[nH]c3c(C)cc4ccc(NCCN5CCC(C6CCN(CCNc7ccc8cc(C)c9[nH]c%10ccc(OC)cc%10c9c8c7)CC6)CC5)cc4c3c2c1.Cl.Cl`, for which the T/C with Mus musculus [2] is reported as 172%. In the test on L1210 [3], this molecule showed a maximum tolerated dose (MTD) of 11 mg/kg. In the test with Calf thymus DNA, this molecule displayed a K of 5e+08 M⁻¹. The EC50 in the test on L1210 [4] turned out to be 370 nM. This molecule returned a CE37 in the test on L1210 [5] of 0.01 µM.
On to `CNc1ccc2cc(C)c3c(c2c1)c1cc(OC)ccc1n3C.I`, for which, in the test with Calf thymus DNA, the K turned out to be 1e+06 M⁻¹. The EC50 in the test on L1210 [4] turned out to be 220 nM. For the same molecule, the CE37 in the test on L1210 [5] was 0.6 µM.
Regarding `CNc1ccc2c(ccc3c2c2cc(OC)ccc2n3C)c1.I`, the OD in the test on L1210 [1] was determined as 75 mg/kg. Besides, the T/C in the test with Mus musculus [2] is reported as 115%. In addition, the MTD in the test with L1210 [3] was 150 mg/kg. This molecule also showed a K in the test with Calf thymus DNA of 310000 M⁻¹. In addition, the EC50 in the test with L1210 [4] worked out at 2220 nM.
`CNc1ccc2ccc3c(c2c1)c1cc(OC)ccc1n3C.I` returned an OD with L1210 [1] of 17 mg/kg. The T/C with Mus musculus [2] stood at 122%. The molecule also returned a maximal tolerated dose (MTD) in the test with L1210 [3] of 25 mg/kg. Moreover, the K in the test on Calf thymus DNA was determined as 700000 M⁻¹. Also, in the test on L1210 [4], the EC50 came out at 220 nM. In the test on L1210 [5], the CE37 was 0.74 µM.
`CNc1ccc2ccc3[nH]c4ccc(OC)cc4c3c2c1.I` returned an OD with L1210 [1] of 25 mg/kg. For the same molecule, in the test with L1210 [3], the MTD is 50 mg/kg. In addition, the K in the test with Calf thymus DNA came to 290000 M⁻¹. For the same molecule, in the test on L1210 [4], the EC50 amounted to 950 nM. In the test with Mus musculus [6], the T/C result is “Not significant”. In the test on L1210 [5], this molecule displayed a CE37 of 0.77 µM.
`CNc1cccc2c1ccc1[nH]c3ccc(OC)cc3c12.I` registered a K with Calf thymus DNA of 40000 M⁻¹. For the same molecule, the EC50 in the test with L1210 [4] worked out at 19200 nM. In the test on L1210 [5], this molecule registered a CE37 greater than 2.5 µM.
The matching figures for `CNc1ccc2c(C)cc3[nH]c4ccc(OC)cc4c3c2c1.I`: 60000 M⁻¹, greater than 2500 nM and 3.71 µM.
As to `COc1ccc2[nH]c3c(C)cc4ccc(NCCN5CCCCC5)cc4c3c2c1.Cl`, the OD in the test on L1210 [1] was 5 mg/kg. In the test with Mus musculus [2], this molecule yielded a T/C of 123%. In the test on L1210 [3], this molecule showed a maximum tolerated dose (MTD) of 23 mg/kg. Further, in the test on Calf thymus DNA, the K came to 930000 M⁻¹. Moreover, in the test on L1210 [4], the EC50 came to 110 nM. Besides, in the test on L1210 [5], the CE37 amounted to 0.1 µM.
The molecule `COc1ccc2[nH]c3ccc4ccc(NCCN5CCCCC5)cc4c3c2c1.Cl` yielded an OD in the test with L1210 [1] of 5 mg/kg. This molecule also registered an MTD in the test with L1210 [3] of 10 mg/kg. In the test on Calf thymus DNA, this molecule returned a K of 540000 M⁻¹. In addition, the EC50 in the test on L1210 [4] was 250 nM. Moreover, the T/C result in the test on Mus musculus [6] is “Not significant”. Further, the CE37 with L1210 [5] was determined as 0.14 µM.
Regarding `COc1ccc2[nH]c3cc(C)c4ccc(NCCN5CCCCC5)cc4c3c2c1`, the K with Calf thymus DNA amounted to 100000 M⁻¹. Also, the EC50 in the test on L1210 [4] came out at 2240 nM.
For `CNc1ccc2c(ccc3[nH]c4ccc(OC)cc4c32)c1.I`, in the test on L1210 [1], the OD stood at 25 mg/kg. This molecule registered an MTD with L1210 [3] of 50 mg/kg. For the same molecule, the K in the test on Calf thymus DNA is 200000 M⁻¹. Also, the EC50 in the test on L1210 [4] is greater than 2500 nM. Further, in the test on Mus musculus [6], the T/C result was “Not significant”.
In the test with L1210 [1], `COc1ccc2c(c1)c1c3ccc(NCCN4CCC(C5CCN(CCNc6ccc7c(ccc8c7c7cc(OC)ccc7n8C)c6)CC5)CC4)cc3ccc1n2C.Cl.Cl` gave an OD of 7.5 mg/kg. Besides, in the test with L1210 [3], the MTD came out at 15 mg/kg. The molecule also had a K in the test with Calf thymus DNA of 6e+06 M⁻¹. The T/C result with Mus musculus [6] was “Not significant”. In the test with L1210 [5], this molecule showed a CE37 of 3.93 µM.
Turning to `CNc1ccc2cc(C)c3[nH]c4ccc(OC)cc4c3c2c1.I`, the Optimal dose with L1210 [1] was 25 mg/kg. Moreover, the T/C with Mus musculus [2] came out at 125%. This molecule also gave a K with Calf thymus DNA of 180000 M⁻¹. Moreover, the EC50 with L1210 [4] turned out to be 60 nM. In addition, the Dose with L1210 [7] was determined as 50 mg/kg. Further, in the test with L1210 [5], the CE37 turned out to be 0.03 µM.
For the molecule `COc1ccc2c(c1)c1c3cc(NCCN4CCCCC4)ccc3cc(C)c1n2C.Cl`, in the test on L1210 [1], the OD is 10 mg/kg. The molecule further returned an MTD with L1210 [3] of 10 mg/kg. Besides, the K in the test on Calf thymus DNA worked out at 610000 M⁻¹. Moreover, in the test on L1210 [4], the EC50 worked out at 440 nM. The T/C entry with Mus musculus [6] is “Not significant”.
`COc1ccc2[nH]c3c(C)cc4cc(NCCN5CCC(C6CCN(CCNc7ccc8c(c7)cc(C)c7[nH]c9ccc(OC)cc9c78)CC6)CC5)ccc4c3c2c1.Cl.Cl` showed a K with Calf thymus DNA of 1e+07 M⁻¹. Also, the EC50 with L1210 [4] is greater than 1000 nM. The CE37 in the test on L1210 [5] worked out at 0.6 µM.
The molecule `CNc1ccc2c(c1)cc(C)c1[nH]c3ccc(OC)cc3c12.I` came in with a K in the test with Calf thymus DNA of 300000 M⁻¹. In the test on L1210 [4], the EC50 came out at 300 nM. In addition, in the test with L1210 [5], the CE37 was 0.15 µM.
`COc1ccc2c(c1)c1c3cc(NCCN4CCCCC4)ccc3ccc1n2C.Cl` had an OD with L1210 [1] of 5 mg/kg. In addition, in the test on L1210 [3], the MTD was found to be 10 mg/kg. Also, the K in the test on Calf thymus DNA stood at 1.2e+06 M⁻¹. The EC50 in the test with L1210 [4] came to 670 nM. Also, the T/C result with Mus musculus [6] is “Not significant”. The same molecule registered a CE37 in the test on L1210 [5] of 3.36 µM.
For the molecule `COc1ccc2[nH]c3ccc4ccc(NCCN5CCC(C6CCN(CCNc7ccc8ccc9[nH]c%10ccc(OC)cc%10c9c8c7)CC6)CC5)cc4c3c2c1.CS(=O)(=O)O.CS(=O)(=O)O`, the OD in the test with L1210 [1] was 10 mg/kg. In addition, the T/C with Mus musculus [2] turned out to be 182%. In the test on L1210 [3], this molecule yielded an MTD of 10 mg/kg. This molecule showed a K in the test on Calf thymus DNA of 1e+07 M⁻¹. For the same molecule, the EC50 in the test with L1210 [4] was 190 nM. Besides, the CE37 with L1210 [5] was determined as 0.024 µM.
With `CNc1cccc2c1cc(C)c1[nH]c3ccc(OC)cc3c12.I`, the K in the test on Calf thymus DNA is 61000 M⁻¹. The EC50 with L1210 [4] is greater than 2500 nM. Further, the CE37 in the test on L1210 [5] is greater than 2.5 µM.
For `COc1ccc2c(c1)c1c3cc(NCCN4CCC(C5CCN(CCNc6ccc7cc(C)c8c(c7c6)c6cc(OC)ccc6n8C)CC5)CC4)ccc3cc(C)c1n2C.Cl.Cl`, in that order: 1e+08 M⁻¹, 3270 nM and 10.9 µM.
